Assays:
[1] = Cytotoxicity against human CEM/ADR5000 by CCK-8 assay; assay type: functional
How it was run: (§1)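 CCRF-CEM or P-glycoprotein-overexpressing CEM/ADR5000 leukemia cells in RPMI1640. CEM/ADR5000 maintained by treatment with 5000 ng/mL doxorubicin every other week for three days. Viability by CCK-8: reagent added, 3 h at 37 °C, absorbance 450 nm. IC50 from dose–response curves. At least two independent experiments, each with 6 parallel measurements (12 values per concentration), mean ± SEM.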

[2] = system: CCRF-CEM; assay: Selectivity ratio of IC50 for human CEM/ADR5000 cells to IC50 for human CCRF-CEM cells; assay type: functional
[3] = system: CCRF-CEM; assay: Cytotoxicity against human CCRF-CEM cells by CCK-8 assay; assay type: functional, cell-based; how it was run: as §1

| Structure (SMILES) | IC50 [1] | Ratio IC50 [2] | IC50 [3] |
| --- | --- | --- | --- |
| C[C@H]1[C@H](OC(=O)CCC(=O)NCCCNC(=O)CCC(=O)O[C@@H]2O[C@@H]3O[C@@]4(C)CC[C@H]5[C@H](C)CC[C@@H]([C@H]2C)[C@@]35OO4)O[C@@H]2O[C@@]3(C)CC[C@H]4[C@H](C)CC[C@@H]1[C@@]24OO3 | 200 nM | 0.17 |  |
| C[C@@H]1CC[C@H]2[C@@H](C)C(=O)O[C@@H]3O[C@@]4(C)CC[C@@H]1[C@]32OO4 [ARTEMISININ] |  | 0.73 |  |
| C[C@H]1[C@H](OC(=O)CCC(=O)NCCCCCCCCNC(=O)CCC(=O)O[C@@H]2O[C@@H]3O[C@@]4(C)CC[C@H]5[C@H](C)CC[C@@H]([C@H]2C)[C@@]35OO4)O[C@@H]2O[C@@]3(C)CC[C@H]4[C@H](C)CC[C@@H]1[C@@]24OO3 | 3040 nM | 1.03 | 2940 nM |
| C[C@H]1[C@H](OC(=O)CCC(=O)NCc2cccc(CNC(=O)CCC(=O)O[C@@H]3O[C@@H]4O[C@@]5(C)CC[C@H]6[C@H](C)CC[C@@H]([C@H]3C)[C@@]46OO5)c2)O[C@@H]2O[C@@]3(C)CC[C@H]4[C@H](C)CC[C@@H]1[C@@]24OO3 | 1510 nM | 0.94 | 1600 nM |
| COc1cccc2c1C(=O)c1c(O)c3c(c(O)c1C2=O)C[C@@](O)(C(=O)CO)C[C@@H]3O[C@H]1C[C@H](N)[C@H](O)[C@H](C)O1 [DOXORUBICIN] | > 5200 nM | >140 | 37 nM |
| C[C@H]1[C@H](OC(=O)CCC(=O)O)O[C@@H]2O[C@@]3(C)CC[C@H]4[C@H](C)CC[C@@H]1[C@@]24OO3 [ARTESUNATE] | 1200 nM | 0.67 |  |
| C[C@H]1[C@H](OC(=O)CCC(=O)NCC(O)CNC(=O)CCC(=O)O[C@@H]2O[C@@H]3O[C@@]4(C)CC[C@H]5[C@H](C)CC[C@@H]([C@H]2C)[C@@]35OO4)O[C@@H]2O[C@@]3(C)CC[C@H]4[C@H](C)CC[C@@H]1[C@@]24OO3 (some centres not stated) | 1210 nM | 0.56 | 2160 nM |
